# According to ChEMBL document CHEMBL1817611, “Synthesis, antitubercular activity, and SAR study of N-substituted-phenylamino-5-methyl-1H-1,2,3-triazole-4-carbohydrazides” (2011):
# Test system: Mycobacterium tuberculosis
# Test: Antitubercular activity against Mycobacterium tuberculosis H37Rv ATCC 27294 by microplate alamar blue assay
# Format: functional
# Method in brief: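 Resazurin-based (Alamar Blue) colorimetric redox indicator used to assess growth of M. tuberculosis H37Rv. MIC (µg/mL) is taken as the lowest drug concentration that prevents a colour change from blue (no growth) to pink (growth).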
row,SMILES,MIC [µg/mL]
1,Cc1c(C(=O)N/N=C/c2ccccc2)nnn1Nc1ccc(Br)cc1,> 100
2,Cc1c(C(=O)N/N=C/c2ccccc2)nnn1Nc1ccc(F)cc1,> 100
3,Cc1c(C(=O)N/N=C/c2ccc(Br)s2)nnn1Nc1ccc(Br)cc1,> 100
4,Cc1c(C(=O)N/N=C/c2ccc(Br)s2)nnn1Nc1ccc(F)cc1,> 100
5,Cc1c(C(=O)N/N=C/c2ccco2)nnn1Nc1ccc(Br)cc1,25.5
6,Cc1c(C(=O)N/N=C/c2ccco2)nnn1Nc1ccc(F)cc1,12.5
7,Cc1c(C(=O)N/N=C/c2ccc([N+](=O)[O-])o2)nnn1Nc1ccc(Br)cc1,6.25
8,Cc1c(C(=O)N/N=C/c2ccc([N+](=O)[O-])o2)nnn1Nc1ccc(F)cc1,5
9,Cc1c(C(=O)N/N=C/c2ccc([N+](=O)[O-])o2)nnn1Nc1ccccc1,2.5
10,Cc1c(C(=O)N/N=C/c2ccc(Br)s2)nnn1Nc1ccccc1,12.5
11,Cc1c(C(=O)N/N=C/c2ccc([N+](=O)[O-])o2)nnn1Nc1ccc(Cl)cc1,5
12,Cc1c(C(=O)N/N=C/c2ccccc2)nnn1Nc1ccc(Cl)cc1,> 100
13,Cc1c(C(=O)N/N=C/c2ccccc2)nnn1Nc1ccccc1,> 100
14,Cc1c(C(=O)N/N=C/c2ccc(Br)s2)nnn1Nc1ccc(Cl)cc1,> 100
15,Cc1c(C(=O)N/N=C/c2ccco2)nnn1Nc1ccc(Cl)cc1,12.5
16,Cc1c(C(=O)N/N=C/c2ccco2)nnn1Nc1ccccc1,5
17,CC[C@@H](CO)NCCN[C@@H](CC)CO [ETHAMBUTOL],2
18,CC(C)CCOc1ccc(NC(=S)Nc2ccc(OCCC(C)C)cc2)cc1 [TIOCARLIDE],2.5
